Experimental data reported in publication PMC4102658 (Circulation. Cardiovascular imaging, 2014).

Target: T1, fibrin (Rattus norvegicus, UniProt P02680+P06399+P14480)
T1 sequence (P06399 20-550 isoform P06399-2 limits assumed): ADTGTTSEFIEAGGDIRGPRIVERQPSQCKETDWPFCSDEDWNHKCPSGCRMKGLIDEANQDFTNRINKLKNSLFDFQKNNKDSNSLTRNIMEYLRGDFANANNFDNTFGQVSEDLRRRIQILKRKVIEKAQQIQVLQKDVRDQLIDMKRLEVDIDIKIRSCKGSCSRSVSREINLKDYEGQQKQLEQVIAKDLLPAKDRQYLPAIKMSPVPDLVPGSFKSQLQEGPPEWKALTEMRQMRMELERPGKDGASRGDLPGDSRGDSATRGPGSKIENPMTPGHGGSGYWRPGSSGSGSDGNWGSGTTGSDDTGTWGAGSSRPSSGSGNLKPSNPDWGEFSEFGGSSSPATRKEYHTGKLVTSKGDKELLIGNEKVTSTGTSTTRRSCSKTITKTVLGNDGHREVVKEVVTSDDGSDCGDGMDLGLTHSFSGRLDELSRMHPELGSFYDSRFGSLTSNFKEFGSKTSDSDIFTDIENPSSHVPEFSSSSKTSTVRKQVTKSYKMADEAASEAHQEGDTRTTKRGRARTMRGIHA
T1 sequence (P14480 33-479 limits assumed): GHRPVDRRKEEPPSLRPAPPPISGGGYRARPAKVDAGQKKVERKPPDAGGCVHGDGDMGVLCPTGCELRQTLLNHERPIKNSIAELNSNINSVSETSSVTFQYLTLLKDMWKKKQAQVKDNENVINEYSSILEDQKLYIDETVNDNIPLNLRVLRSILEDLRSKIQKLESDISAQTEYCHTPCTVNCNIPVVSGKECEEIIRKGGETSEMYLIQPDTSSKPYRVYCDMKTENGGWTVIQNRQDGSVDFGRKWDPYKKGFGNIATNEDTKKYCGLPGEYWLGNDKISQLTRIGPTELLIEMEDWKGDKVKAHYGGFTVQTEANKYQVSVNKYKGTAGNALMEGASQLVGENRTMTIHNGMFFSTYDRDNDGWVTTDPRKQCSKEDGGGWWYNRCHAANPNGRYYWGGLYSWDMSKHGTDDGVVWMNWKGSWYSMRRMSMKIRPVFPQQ
T1 sequence (P02680 26-437 isoform P02680-2 limits assumed): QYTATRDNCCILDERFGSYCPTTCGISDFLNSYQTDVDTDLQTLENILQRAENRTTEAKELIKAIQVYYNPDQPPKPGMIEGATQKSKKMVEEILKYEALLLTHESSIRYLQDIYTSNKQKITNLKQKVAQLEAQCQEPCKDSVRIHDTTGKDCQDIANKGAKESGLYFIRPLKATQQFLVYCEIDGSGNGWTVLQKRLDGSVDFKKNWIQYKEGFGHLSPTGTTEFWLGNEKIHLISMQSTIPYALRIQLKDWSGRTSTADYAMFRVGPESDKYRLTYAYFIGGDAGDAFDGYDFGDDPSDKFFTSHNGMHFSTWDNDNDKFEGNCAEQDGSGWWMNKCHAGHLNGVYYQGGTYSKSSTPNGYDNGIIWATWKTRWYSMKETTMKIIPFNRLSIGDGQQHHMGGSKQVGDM
Assay: brain autoradiography, embolic stroke with rtPA or vehicle
Assay type: in vivo
Conditions: rtPA-treated animals
In short: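 Rats with embolic clot in ICA/MCA got ~300 μCi probe (0.3–0.4 mL, saline flush) 15–30 min after surgery. About 1 h after clot injection they received rtPA (10 mg/kg i.v., 10% bolus, 90% infused over 30 min) or 1 mL saline. Euthanised after 45 min baseline plus 90 min PET. 2 mm brain sections autoradiographed; ipsilateral/contralateral ICA-MCA ROI activity ratio; mean ± S.E.M.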

Q: For “rtPA: recombinant tissue plasminogen activator (alteplase), thrombolytic treatment”, which “ipsilateral to contralateral ICA-MCA ratio by autoradiography with FBP7” value is on record?
A: ~1
